Four compounds from ChEMBL document CHEMBL3632558, “Synthesis, antimycobacterial and antibacterial activity of l-[(1R,2S)-2-fluorocyclopropyl]naphthyridone derivatives containing an oxime-functionalized pyrrolidine moiety” (2015) can be followed below.

Each structure is given as a SMILES string. Values after ≈ are worked out from the molar mass of the structure shown.

In general, MIC90 refers to an inhibitory concentration at the 90% level, which refers to growth in some studies and to a panel of isolates in others. The MIC is the lowest concentration found to suppress growth.

Common to all, as to type: functional
Experiment [1] concerns Mycobacterium tuberculosis. The experiment in a line: Antimycobacterial activity against Mycobacterium tuberculosis H37Rv ATCC 27294 by alamar blue assay. The procedure, abridged:
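Microplate Alamar Blue Assay; MIC is the lowest concentration giving ≥90% reduction in fluorescence relative to the mean of replicate bacterium-only controls. MDR strain 6133 is resistant to isoniazid and rifampicin.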
A general note: Alamar Blue is a resazurin reagent that responds to reducing activity.

For experiment [2], the system named is Staphylococcus aureus. The experiment in a line: Antibacterial activity against methicillin-sensitive Staphylococcus aureus 14-3 after 18 to 24 hrs. The procedure, abridged:
(§1)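 MIC by standard NCCLS reference procedure (M100-S11); lowest concentration of compound inhibiting visible bacterial growth after incubation at 35 °C for 18–24 h, read as complete inhibition of growth. Ciprofloxacin, levofloxacin and moxifloxacin run alongside as reference agents.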

Experiment [3] deals with Klebsiella pneumoniae. The experiment in a line: Antibacterial activity against Klebsiella pneumoniae 14-3 after 18 to 24 hrs. The procedure, abridged:
as §1

The test system of experiment [4] is Klebsiella pneumoniae. The experiment in a line: Antibacterial activity against Klebsiella pneumoniae 14-2 after 18 to 24 hrs. The procedure, abridged:
as §1

Experiment [5] relates to Staphylococcus epidermidis. The experiment in a line: Antibacterial activity against methicillin-resistant Staphylococcus epidermidis 14-39 after 18 to 24 hrs.
Experiment [6] relates to Staphylococcus epidermidis. Put plainly: Antibacterial activity against methicillin-resistant Staphylococcus epidermidis 14-21 after 18 to 24 hrs.
The subject of experiment [7] is Staphylococcus aureus. The experiment in a line: Antibacterial activity against methicillin-sensitive Staphylococcus aureus 14-1 after 18 to 24 hrs. The procedure, abridged:
as §1

Experiment [8] concerns Enterococcus faecium. Put plainly: Antibacterial activity against Enterococcus faecium 14-2 after 18 to 24 hrs. The procedure, abridged: as §1
Experiment [9] relates to Enterococcus faecium. The experiment in a line: Antibacterial activity against Enterococcus faecium 14-1 after 18 to 24 hrs. The procedure, abridged:
as §1

Experiment [10] concerns Staphylococcus epidermidis. The experiment in a line: Antibacterial activity against methicillin-resistant Staphylococcus epidermidis 14-37 after 18 to 24 hrs.
The test system of experiment [11] is Staphylococcus aureus. The experiment in a line: Antibacterial activity against methicillin-resistant Staphylococcus aureus 14-5 after 18 to 24 hrs.
Experiment [12] has as its system Enterococcus faecium. Put plainly: Antibacterial activity against Enterococcus faecium 14-6 after 18 to 24 hrs. The procedure, abridged: as §1
Experiment [13] has as its system Escherichia coli. Put plainly: Antibacterial activity against ESBL-positive Escherichia coli 14-2 after 18 to 24 hrs. The procedure, abridged: as §1
The test system of experiment [14] is Klebsiella pneumoniae. The experiment in a line: Antibacterial activity against ESBL-positive Klebsiella pneumoniae 14-17 after 18 to 24 hrs. The procedure, abridged:
as §1

The subject of experiment [15] is Staphylococcus aureus. The experiment in a line: Antibacterial activity against methicillin-resistant Staphylococcus aureus 14-4 after 18 to 24 hrs.
For experiment [16], the system named is Klebsiella pneumoniae. The experiment in a line: Antibacterial activity against Klebsiella pneumoniae 14-1 after 18 to 24 hrs. The procedure, abridged: as §1
In experiment [17] the test system is Staphylococcus aureus. The experiment in a line: Antibacterial activity against Staphylococcus aureus CMCC 26003 after 18 to 24 hrs. The procedure, abridged: as §1
Experiment [18] relates to Enterococcus faecalis. Put plainly: Antibacterial activity against Enterococcus faecalis 14-1 after 18 to 24 hrs. The procedure, abridged: as §1
In experiment [19] the test system is Klebsiella pneumoniae. Put plainly: Antibacterial activity against ESBL-positive Klebsiella pneumoniae 14-19 after 18 to 24 hrs. The procedure, abridged:
as §1

In experiment [20] the test system is Escherichia coli. Put plainly: Antibacterial activity against Escherichia coli 14-2 after 18 to 24 hrs. The procedure, abridged:
as §1

Experiment [21] concerns Enterococcus faecium. The experiment in a line: Antibacterial activity against Enterococcus faecium 14-5 after 18 to 24 hrs. The procedure, abridged: as §1
In experiment [22] the test system is Staphylococcus epidermidis. The experiment in a line: Antibacterial activity against methicillin-sensitive Staphylococcus epidermidis 14-2 after 18 to 24 hrs. The procedure, abridged: as §1
Experiment [23] has as its system Escherichia coli. Put plainly: Antibacterial activity against Escherichia coli 14-1 after 18 to 24 hrs. The procedure, abridged:
as §1

The test system of experiment [24] is Klebsiella pneumoniae. The experiment in a line: Antibacterial activity against Klebsiella pneumoniae 14-4 after 18 to 24 hrs. The procedure, abridged:
as §1

Experiment [25] deals with Staphylococcus aureus. The experiment in a line: Antibacterial activity against methicillin-sensitive Staphylococcus aureus 14-4 after 18 to 24 hrs. The procedure, abridged:
as §1

Experiment [26] relates to Escherichia coli. Put plainly: Antibacterial activity against ESBL-positive Escherichia coli 14-1 after 18 to 24 hrs. The procedure, abridged: as §1
Experiment [27] deals with Staphylococcus epidermidis. The experiment in a line: Antibacterial activity against methicillin-resistant Staphylococcus epidermidis 14-22 after 18 to 24 hrs.
Experiment [28] has as its system Staphylococcus aureus. Put plainly: Antibacterial activity against methicillin-sensitive Staphylococcus aureus 14-2 after 18 to 24 hrs. The procedure, abridged: as §1
For experiment [29], the system named is Enterococcus faecalis. The experiment in a line: Antibacterial activity against Enterococcus faecalis 14-2 after 18 to 24 hrs. The procedure, abridged:
as §1

In experiment [30] the test system is Klebsiella pneumoniae. The experiment in a line: Antibacterial activity against ESBL-positive Klebsiella pneumoniae 14-18 after 18 to 24 hrs. The procedure, abridged:
as §1

Experiment [31] has as its system Pseudomonas aeruginosa. Put plainly: Antibacterial activity against Pseudomonas aeruginosa ATCC 27853 after 18 to 24 hrs. The procedure, abridged: as §1
Experiment [32] has as its system Pseudomonas aeruginosa. Put plainly: Antibacterial activity against Pseudomonas aeruginosa 14-19 after 18 to 24 hrs. The procedure, abridged: as §1
Experiment [33] has as its system Pseudomonas aeruginosa. Put plainly: Antibacterial activity against Pseudomonas aeruginosa 14-15 after 18 to 24 hrs. The procedure, abridged:
as §1

The test system of experiment [34] is Pseudomonas aeruginosa. Put plainly: Antibacterial activity against Pseudomonas aeruginosa 14-16 after 18 to 24 hrs. The procedure, abridged: as §1
Experiment [35] has as its system Pseudomonas aeruginosa. Put plainly: Antibacterial activity against Pseudomonas aeruginosa 14-9 after 18 to 24 hrs. The procedure, abridged:
as §1

Experiment [36] concerns Pseudomonas aeruginosa. Put plainly: Antibacterial activity against Pseudomonas aeruginosa 14-14 after 18 to 24 hrs. The procedure, abridged:
as §1

The next experiment deals with Streptococcus pneumoniae. The experiment in a line: Antibacterial activity against Streptococcus pneumoniae ATCC 19615 after 18 to 24 hrs. The procedure, abridged: as §1

Consider `NNC(=O)c1ccncc1` [ISONIAZID], for which the MIC90 in experiment [1] was found to be 0.049 µg/mL (≈ 0.357 µM).
Regarding `C[C@H]1COc2c(N3CCN(C)CC3)c(F)cc3c(=O)c(C(=O)O)cn1c23.C[C@H]1COc2c(N3CCN(C)CC3)c(F)cc3c(=O)c(C(=O)O)cn1c23.O` [LEVOFLOXACIN], the minimum inhibitory concentration (MIC) against Staphylococcus aureus [2] is 0.125 µg/mL; in the experiment with Klebsiella pneumoniae [3], 16 µg/mL; against Klebsiella pneumoniae [4], 8 µg/mL; in experiment [5] it was 64 µg/mL; in experiment [6] it was 64 µg/mL; in the experiment with Staphylococcus aureus [7], 8 µg/mL. Besides, the MIC is 32 µg/mL against Enterococcus faecium [8]; 16 µg/mL in the experiment on Enterococcus faecium [9]; 64 µg/mL in [10]; 8 µg/mL in the experiment on Staphylococcus aureus [11]; 64 µg/mL with Enterococcus faecium [12]; 8 µg/mL in the experiment with Escherichia coli [13]. Besides, the MIC with Klebsiella pneumoniae [14] came out at 4 µg/mL; against Staphylococcus aureus [15] it was 64 µg/mL; in the experiment with Klebsiella pneumoniae [16], 16 µg/mL; with Staphylococcus aureus [17] it was 0.125 µg/mL; against Enterococcus faecalis [18] it was 128 µg/mL; against Klebsiella pneumoniae [19] it was 64 µg/mL. Further, the minimal inhibitory concentration (MIC) in the experiment with Escherichia coli [20] came to 4 µg/mL; against Enterococcus faecium [21], 64 µg/mL; in experiment [22], 128 µg/mL; with Escherichia coli [23], 4 µg/mL; in the experiment with Klebsiella pneumoniae [24] it was 8 µg/mL; against Staphylococcus aureus [25], 0.5 µg/mL. For the same compound, the MIC in the experiment with Escherichia coli [26] amounted to 2 µg/mL; in [27], 32 µg/mL; against Staphylococcus aureus [28] it was 0.25 µg/mL; in the experiment on Enterococcus faecalis [29], 1 µg/mL.
Regarding `COc1c(N2C[C@@H]3CCCN[C@@H]3C2)c(F)cc2c(=O)c(C(=O)O)cn(C3CC3)c12` [MOXIFLOXACIN], the minimum inhibitory concentration (MIC) was less than 0.008 µg/mL against Staphylococcus aureus [2]; 32 µg/mL (≈ 79.7 µM) against Klebsiella pneumoniae [3]; 16 µg/mL (≈ 39.9 µM) in the experiment on Klebsiella pneumoniae [4]; 8 µg/mL (≈ 19.9 µM) in [5]; 1 µg/mL (≈ 2.49 µM) against Klebsiella pneumoniae [30]; 32 µg/mL (≈ 79.7 µM) in experiment [6]. The MIC is 4 µg/mL (≈ 9.96 µM) against Staphylococcus aureus [7]; 8 µg/mL (≈ 19.9 µM) against Enterococcus faecium [9]; 2 µg/mL (≈ 4.98 µM) against Pseudomonas aeruginosa [31]; 1 µg/mL (≈ 2.49 µM) against Pseudomonas aeruginosa [32]; 8 µg/mL (≈ 19.9 µM) in experiment [10]; 8 µg/mL (≈ 19.9 µM) against Staphylococcus aureus [11]. For the same compound, the MIC with Enterococcus faecium [12] stood at 8 µg/mL (≈ 19.9 µM); against Klebsiella pneumoniae [14] it was 8 µg/mL (≈ 19.9 µM); in the experiment with Pseudomonas aeruginosa [33] it was 16 µg/mL (≈ 39.9 µM); in the experiment with Staphylococcus aureus [15], 16 µg/mL (≈ 39.9 µM); against Klebsiella pneumoniae [16] it was 8 µg/mL (≈ 19.9 µM); against Staphylococcus aureus [17] it was 0.06 µg/mL (≈ 0.149 µM). Further, the minimal inhibitory concentration (MIC) is 32 µg/mL (≈ 79.7 µM) against Enterococcus faecalis [18]; 64 µg/mL (≈ 159 µM) in the experiment on Klebsiella pneumoniae [19]; 8 µg/mL (≈ 19.9 µM) in the experiment with Enterococcus faecium [21]; 32 µg/mL (≈ 79.7 µM) in [22]; 16 µg/mL (≈ 39.9 µM) against Klebsiella pneumoniae [24]; 8 µg/mL (≈ 19.9 µM) in the experiment with Pseudomonas aeruginosa [34]. For the same compound, the minimal inhibitory concentration (MIC) was 4 µg/mL (≈ 9.96 µM) in the experiment on Pseudomonas aeruginosa [35]; less than 0.008 µg/mL against Staphylococcus aureus [25]; 8 µg/mL (≈ 19.9 µM) in [27]; 0.06 µg/mL (≈ 0.149 µM) in the experiment on Staphylococcus aureus [28]; 16 µg/mL (≈ 39.9 µM) against Pseudomonas aeruginosa [36]; 0.5 µg/mL (≈ 1.25 µM) against Enterococcus faecalis [29]. In the experiment on Streptococcus pneumoniae, this compound displayed an MIC of 0.015 µg/mL (≈ 0.0374 µM).
In experiment [1], `CO[C@H]1/C=C/O[C@@]2(C)Oc3c(C)c(O)c4c(O)c(c(/C=N/N5CCN(C)CC5)c(O)c4c3C2=O)NC(=O)/C(C)=C\C=C\[C@H](C)[C@H](O)[C@@H](C)[C@@H](O)[C@@H](C)[C@H](OC(C)=O)[C@@H]1C` [RIFAMPIN] registered an MIC90 of 0.05 µg/mL (≈ 0.0608 µM).
